Experimental data from ChEMBL document CHEMBL1136742, “New isomeric azine-bridged dinuclear platinum(II) complexes circumvent cross-resistance to cisplatin” (J Med Chem, 2003).

Tests used:
Type in all cases: functional, cell-based
M19-MEL = assay: In vitro cytotoxicity against human tumor M19 cell line (melanoma cancer)
How it was run: (§1)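 Cells kept in log-phase culture in RPMI 1640 with Hepes and phenol red, 10% FCS, penicillin 100 IU/mL and streptomycin 100 µg/mL. Complexes dissolved in water and diluted in full medium, then added after 48 h preincubation in 96-well plates. Incubation 120 h at 37 °C, 8.5% CO2. IC50 read by sulforhodamine-B microculture test.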

EVSA-T = assay: In vitro cytotoxicity against human tumor EVSA-T cell line (breast cancer); how it was run: as §1
L1210 [1] = assay: In vitro cytotoxicity against mouse tumor L1210 cell line (sensitive to Cisplatin)
How it was run: (§2)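 Suspension culture in RPMI 1640 with 10% heat-inactivated fetal calf serum, no antibiotics, 37 °C, 5% CO2. Cells seeded at 10^5 cells/mL in 96-well plates and exposed 48 h to a range of platinum complex concentrations. MTT added, 4 h at 37 °C, then wash with PBS. Dye taken up in 2-propanol, absorbance read at 570 nm. IC50 taken as 50% absorbance drop versus drug-free control.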

A498 = assay: In vitro cytotoxicity against human tumor A498 cell line (renal cancer); how it was run: as §1
WiDr = assay: In vitro cytotoxicity against human tumor WIDR cell line (colon cancer); how it was run: as §1
NCI-H226 = assay: In vitro cytotoxicity against human tumor H226 cell line (nonsmall cell lung cancer); how it was run: as §1
IGROV-1 = assay: In vitro cytotoxicity against human tumor IGROV cell line (ovarian cancer); how it was run: as §1
MCF7 = assay: In vitro cytotoxicity against human tumor MCF-7 cell line (breast cancer); how it was run: as §1
L1210 [2] = assay: Ratio of in vitro cytotoxicity against mouse tumor L1210 cell line (resistant to Cisplatin) to that of sensitive L1210 cell line
How it was run: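 Resistant and sensitive L1210 cells in suspension culture, RPMI 1640 with 10% heat-inactivated FCS, no antibiotics, 37 °C, 5% CO2. Cells seeded at 10^5 cells/mL and exposed 48 h to platinum complexes. MTT read at 570 nm after solubilizing in 2-propanol. IC50 is 50% absorbance drop versus control; ratio is resistant IC50 over sensitive IC50.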

L1210 [3] = assay: In vitro cytotoxicity against mouse tumor L1210 cell line (resistant to Cisplatin); how it was run: as §2

Row | Substance | IC50 (M19-MEL) | IC50 (EVSA-T) | IC50 (L1210 [1]) | IC50 (A498) | IC50 (WiDr) | IC50 (NCI-H226) | IC50 (IGROV-1) | IC50 (MCF7) | Ratio (L1210 [2]) | IC50 (L1210 [3])
1 | CISPLATIN [listing 1 of 2 here] | 1.9 µM | 1.4 µM | 2.2 µM | 7.5 µM | 3.2 µM | 10.9 µM | 0.6 µM | 2.3 µM |  | 
2 | CISPLATIN [listing 2 of 2 here] |  |  |  |  |  |  |  |  | 6.6 | 
3 | [{cis-Pt(NH3)2Cl}2(-pdn)](NO3)2 [listing 1 of 2 here] | 7.2 µM | > 85.2 µM | 5.7 µM | 53 µM | 13.3 µM | > 85.2 µM | 0.2 µM | 23 µM |  | 21.3 µM
4 | [{cis-Pt(NH3)2Cl}2(-pdn)](NO3)2 [listing 2 of 2 here] |  |  |  |  |  |  |  |  | 3.7 | 
5 | [{cis-Pt(NH3)2Cl}2(-pzn)](NO3)2 [listing 1 of 2 here] | 20.9 µM | 47 µM | 1 µM | 63.5 µM | 2.4 µM | > 85.2 µM | 1 µM | 17 µM |  | 3.5 µM
6 | [{cis-Pt(NH3)2Cl}2(-pzn)](NO3)2 [listing 2 of 2 here] |  |  |  |  |  |  |  |  | 3.5 | 
7 | [{cis-Pt(NH3)2Cl}2(-pzn)]Cl2 [listing 1 of 2 here] | 21.4 µM | 42.5 µM | 1.2 µM | 54.1 µM | 2 µM | > 91.9 µM | 0.8 µM | 15.5 µM |  | 2.5 µM
8 | [{cis-Pt(NH3)2Cl}2(-pzn)]Cl2 [listing 2 of 2 here] |  |  |  |  |  |  |  |  | 2.1 | 
